Tests used:
[1] = system: T47D; assay: Growth inhibition of human T47D cells at 1 nM after 96 hrs by MTT assay; assay type: functional; design: scale not given: the % may be the effect or the level left
[2] = system: OVCAR-3; assay: Growth inhibition of human OVCAR-3 cells at 1 nM after 96 hrs by MTT assay; assay type: functional; design: scale not given: the % may be the effect or the level left
[3] = system: LOX IMVI; assay: Growth inhibition of human LOXIMVI cells at 1 nM after 96 hrs by MTT assay; assay type: functional; design: scale not given: the % may be the effect or the level left
[4] = system: MDA-MB-231; assay: Growth inhibition of human MDA-MB-231 cells at 10 uM after 96 hrs by MTT assay; assay type: functional; design: scale not given: the % may be the effect or the level left
[5] = system: DU-145; assay: Growth inhibition of human DU145 cells at 10 uM after 96 hrs by MTT assay; assay type: functional; design: scale not given: the % may be the effect or the level left
[6] = system: RXF 393; assay: Growth inhibition of human RXF393 cells at 10 uM after 96 hrs by MTT assay; assay type: functional; design: scale not given: the % may be the effect or the level left
[7] = system: 786-0; assay: Growth inhibition of human 786-0 cells at 10 uM after 96 hrs by MTT assay; assay type: functional; design: scale not given: the % may be the effect or the level left
[8] = system: NCI/ADR-RES; assay: Growth inhibition of human NCI/ADR-RES cells at 10 uM after 96 hrs by MTT assay; assay type: functional; design: scale not given: the % may be the effect or the level left
[9] = system: SK-MEL-5; assay: Growth inhibition of human SK-MEL-5 cells at 10 uM after 96 hrs by MTT assay; assay type: functional; design: scale not given: the % may be the effect or the level left
[10] = system: M14; assay: Growth inhibition of human M14 cells at 10 uM after 96 hrs by MTT assay; assay type: functional; design: scale not given: the % may be the effect or the level left
[11] = system: CCRF-CEM; assay: Growth inhibition of human CCRF-CEM cells at 10 uM after 96 hrs by MTT assay; assay type: functional; design: scale not given: the % may be the effect or the level left
[12] = Antitumor activity against human KB3 cells after 96 hrs by MTT assay; assay type: functional, cell-based; conditions: KB3, 96 h
Method in brief: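 Human KB-3 carcinoma cells exposed to increasing compound concentrations; viability read by MTT colorimetric assay after 96 h. Values are means of triplicate assays, expressed relative to untreated controls.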

[13] = system: MDA-MB-435; assay: Growth inhibition of human MDA-MB-435 cells after 96 hrs by MTT assay; assay type: functional; conditions: MDA-MB-435, 96 h
Method in brief: (§1)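 Run in the NCI 60 human tumour cell line panel as a five-dose assay. GI50 and LC50 were reported for each cell line.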

[14] = system: SK-MEL-28; assay: Growth inhibition of human SK-MEL-28 cells after 96 hrs by MTT assay; assay type: functional; conditions: SK-MEL-28, 96 h
Method in brief: (§2)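 Tested in the NCI 60-cell-line panel in five-dose format; GI50 and LC50 values reported for each cell line.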

[15] = system: IGROV-1; assay: Growth inhibition of human IGROV1 cells after 96 hrs by MTT assay; assay type: functional; conditions: IGROV-1, 96 h; method in brief: as §1
[16] = system: OVCAR-4; assay: Growth inhibition of human OVCAR4 cells after 96 hrs by MTT assay; assay type: functional; conditions: OVCAR-4, 96 h; method in brief: as §2
[17] = system: SK-OV-3; assay: Growth inhibition of human SKOV3 cells after 96 hrs by MTT assay; assay type: functional; conditions: SK-OV-3, 96 h; method in brief: as §2
[18] = system: 786-0; assay: Growth inhibition of human 786-0 cells after 96 hrs by MTT assay; assay type: functional; conditions: 786-0, 96 h
[19] = system: SN12C; assay: Growth inhibition of human SN12C cells after 96 hrs by MTT assay; assay type: functional; method in brief: as §2
[20] = system: MDA-MB-468; assay: Growth inhibition of human MDA-MB-468 cells after 96 hrs by MTT assay; assay type: functional; conditions: MDA-MB-468, 96 h; method in brief: as §1
[21] = system: MDA-MB-231; assay: Growth inhibition of human MDA-MB-231 cells at 1 uM after 96 hrs by MTT assay; assay type: functional; design: scale not given: the % may be the effect or the level left
[22] = system: MCF7; assay: Growth inhibition of human MCF7 cells at 1 uM after 96 hrs by MTT assay; assay type: functional; design: scale not given: the % may be the effect or the level left
[23] = system: DU-145; assay: Growth inhibition of human DU145 cells at 1 uM after 96 hrs by MTT assay; assay type: functional; design: scale not given: the % may be the effect or the level left
[24] = system: TK-10; assay: Growth inhibition of human TK10 cells at 1 uM after 96 hrs by MTT assay; assay type: functional; design: scale not given: the % may be the effect or the level left
[25] = system: OVCAR-4; assay: Growth inhibition of human OVCAR4 cells at 1 uM after 96 hrs by MTT assay; assay type: functional; design: scale not given: the % may be the effect or the level left
[26] = system: NCI/ADR-RES; assay: Growth inhibition of human NCI/ADR-RES cells at 100 nM after 96 hrs by MTT assay; assay type: functional; design: scale not given: the % may be the effect or the level left
[27] = system: MDA-MB-435; assay: Growth inhibition of human MDA-MB-435 cells at 100 nM after 96 hrs by MTT assay; assay type: functional; design: scale not given: the % may be the effect or the level left
[28] = system: SW-620; assay: Growth inhibition of human SW620 cells at 100 nM after 96 hrs by MTT assay; assay type: functional; design: scale not given: the % may be the effect or the level left
[29] = system: HCT-116; assay: Growth inhibition of human HCT116 cells at 100 nM after 96 hrs by MTT assay; assay type: functional; design: scale not given: the % may be the effect or the level left
[30] = system: NCI-H23; assay: Growth inhibition of human NCI-H23 cells at 100 nM after 96 hrs by MTT assay; assay type: functional; design: scale not given: the % may be the effect or the level left
[31] = system: A549; assay: Growth inhibition of human A549 cells at 100 nM after 96 hrs by MTT assay; assay type: functional; design: scale not given: the % may be the effect or the level left
[32] = system: OVCAR-8; assay: Growth inhibition of human OVCAR8 cells at 10 nM after 96 hrs by MTT assay; assay type: functional; design: scale not given: the % may be the effect or the level left
[33] = system: OVCAR-5; assay: Growth inhibition of human OVCAR5 cells at 10 nM after 96 hrs by MTT assay; assay type: functional; design: scale not given: the % may be the effect or the level left
[34] = system: SK-MEL-5; assay: Growth inhibition of human SK-MEL-5 cells at 1 uM after 96 hrs by MTT assay; assay type: functional; design: scale not given: the % may be the effect or the level left
[35] = system: KM12; assay: Growth inhibition of human KM12 cells at 1 uM after 96 hrs by MTT assay; assay type: functional; design: scale not given: the % may be the effect or the level left
[36] = system: HCT-15; assay: Growth inhibition of human HCT15 cells at 1 uM after 96 hrs by MTT assay; assay type: functional; design: scale not given: the % may be the effect or the level left
[37] = system: NCI-H226; assay: Growth inhibition of human NCI-H226 cells at 1 uM after 96 hrs by MTT assay; assay type: functional; design: scale not given: the % may be the effect or the level left
[38] = read-out: Log10GI50 (converted)
[39] = read-out: Log10LC50 (converted)
[40] = read-out: LC50 (the source's name)

C=C(C)[C@H]1CC=C(C)C2=CO[C@@H](c3ccccc3F)[C@@H]21
Activity [1]: 98% | Activity [2]: 88% | Activity [3]: 97% | Activity [4]: 101.47% | Activity [5]: 105.62% | Activity [6]: 98.38% | Activity [7]: 93.62% | Activity [8]: 108.3% | Activity [9]: 84.67% | Activity [10]: 102.54% | Activity [11]: 68.96% | IC50 [12]: 1 µM | GI50 ([13]; read-out: GI50): 2.65 µM | LC50 ([13]; read-out: LC50): 66.3 µM | GI50 [13, 38]: 2.63 µM | LC50 [13, 39]: 66.1 µM | TGI ([13]; read-out: Log10TGI (converted)): 11.5 µM | TGI ([13]; read-out: TGI): 11.4 µM | GI50 ([14]; read-out: GI50): 10.5 µM | CC50 [14, 40]: 47.1 µM | GI50 [14, 38]: 10.5 µM | CC50 [14, 39]: 46.8 µM | TGI ([14]; read-out: Log10TGI (converted)): 22.4 µM | TGI ([14]; read-out: TGI): 22.2 µM | GI50 ([15]; read-out: GI50): 11.3 µM | CC50 [15, 40]: > 100 µM | GI50 [15, 38]: 11.2 µM | CC50 [15, 39]: > 100 µM | TGI ([15]; read-out: Log10TGI (converted)): 34.7 µM | TGI ([15]; read-out: TGI): 34.6 µM | GI50 ([16]; read-out: GI50): 4.1 µM | CC50 [16, 40]: 86.6 µM | GI50 [16, 38]: 4.07 µM | CC50 [16, 39]: 87.1 µM | TGI ([16]; read-out: Log10TGI (converted)): 24 µM | TGI ([16]; read-out: TGI): 23.7 µM | GI50 ([17]; read-out: GI50): 12.3 µM | CC50 [17, 40]: > 100 µM | GI50 [17, 38]: 12.3 µM | CC50 [17, 39]: > 100 µM | TGI ([17]; read-out: Log10TGI (converted)): 38.9 µM | TGI ([17]; read-out: TGI): 39.3 µM | GI50 ([18]; read-out: GI50): 8.73 µM | CC50 [18, 40]: 48.1 µM | GI50 [18, 38]: 8.71 µM | CC50 [18, 39]: 47.9 µM | TGI ([18]; read-out: Log10TGI (converted)): 21.4 µM | TGI ([18]; read-out: TGI): 21.5 µM | GI50 ([19]; read-out: GI50): 6.63 µM | CC50 [19, 40]: 45.9 µM | GI50 [19, 38]: 6.61 µM | CC50 [19, 39]: 45.7 µM | TGI ([19]; read-out: Log10TGI (converted)): 20.4 µM | TGI ([19]; read-out: TGI): 20.3 µM | GI50 ([20]; read-out: GI50): 1.43 µM | CC50 [20, 40]: 66.1 µM | GI50 [20, 38]: 1.45 µM | CC50 [20, 39]: 66.1 µM | TGI ([20]; read-out: Log10TGI (converted)): 14.1 µM | TGI ([20]; read-out: TGI): 14.1 µM | Activity [21]: 43% | Activity [22]: 26% | Activity [23]: 37% | Activity [24]: 48% | Activity [25]: 33% | Activity [26]: 82% | Activity [27]: 84% | Activity [28]: 101% | Activity [29]: 82% | Activity [30]: 85% | Activity [31]: 95% | Activity [32]: 97% | Activity [33]: 84% | Activity [34]: 21% | Activity [35]: 24% | Activity [36]: 31% | Activity [37]: 32%
